# From ChEMBL document CHEMBL1148649, “Effect of various pyrimidines possessing the 1-[(2-hydroxy-1-(hydroxymethyl)ethoxy)methyl] moiety, able to mimic natural 2'-deoxyribose, on wild-type and mutant hepatitis B virus replication” (J Med Chem, 2006)
# pEC50: −log10 of the molar value.
# Columns and labels:
# Duck hepatitis B virus [1] = assay: Antiviral activity against duck HBV in primary duck hepatocytes at 10 ug/mL; type: functional; conditions: Hepatocyte
# Outline: (§1)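 Primary hepatocyte cultures from congenitally DHBV-infected ducks were exposed to compounds. Intracellular viral DNA was measured by dot blot hybridization. EC50 is the µM concentration that cuts viral DNA to 50% of untreated infected controls. The single-point value is % inhibition of viral DNA at 10 µg/mL against untreated infected controls.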
# HepG2 = assay: Cytotoxicity against human HepG2 cell line; type: functional
# Outline: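 HepG2 cells were exposed to compounds for 3 days and viability was measured. CC50 is the concentration lowering viability by 50% versus untreated control. ">" means 50% was not reached at the highest concentration tested.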
# Vero = assay: Cytotoxicity against Vero cell line; type: functional; conditions: Chlorocebus sabaeus
# Outline: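 Vero cell viability was measured by MTT after 3 days of compound exposure. CC50 is the concentration giving 50% loss of viability versus untreated control. ">" marks values where 50% was not reached at the highest concentration tested.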
# Hepatitis B virus [2] = assay: Antiviral activity against wild type HBV in human hepatoma 2.2.15 cells at 10 ug/mL; type: functional; conditions: HepG2 2.2.15
# Outline: (§2)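 HBV-transfected human 2.2.15 cells were treated with compounds. Intracellular HBV DNA was quantified by dot blot hybridization. EC50 is the µM concentration that reduces viral DNA to 50% of untreated infected controls. The fixed-dose value is % inhibition at 10 µg/mL against untreated infected controls. Lamivudine and abacavir served as references.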
# Duck hepatitis B virus [3] = assay: Antiviral activity against duck HBV in primary duck hepatocytes; type: functional, organism-based; conditions: Hepatocyte; outline: as §1
# Hepatitis B virus [4] = assay: Antiviral activity against wild type HBV in human hepatoma 2.2.15 cells; type: functional, organism-based; conditions: HepG2 2.2.15; outline: as §2
# Hepatitis B virus [5] = assay: Antiviral activity against HBV L180M/M204V mutant transfected in D88 cell line at 10 ug/mL; type: functional
# Outline: (§3)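 Mutant-HBV-transfected HepG2 lines: B1 carries M204I, D88 carries L180M/M204V. Cells are exposed to compound at 10 µg/mL. Intracellular viral DNA is quantified by dot blot hybridization. Results are given as percent inhibition of viral DNA relative to untreated infected controls.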
# Hepatitis B virus [6] = assay: Antiviral activity against HBV M204I mutant transfected in B1 cell line at 10 ug/mL; type: functional; outline: as §3
# Hepatitis B virus [7] = assay: Antiviral activity against HBV M204I mutant transfected in B1 cell line; type: functional, organism-based
# Outline: (§4)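 HepG2 human hepatoma cells stably transfected with mutant HBV genome: B1 line carries M204I, D88 line carries L180M/M204V. Culture, compound treatment and read-out are as for 2.2.15 cells. Intracellular viral DNA is measured by dot blot hybridization. EC50 is the concentration (µM) that reduces viral DNA to 50% of untreated infected controls.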
# Hepatitis B virus [8] = assay: Antiviral activity against HBV L180M/M204V mutant transfected in D88 cell line; type: functional, organism-based; outline: as §4
# Hepatitis C virus = assay: Antiviral activity against hepatitis C virus; type: functional, organism-based, Hepacivirus hominis
Structure (SMILES),pEC50 (Hepatitis B virus [4]),pEC50 (Hepatitis C virus),inhibition at 10 µg/mL (Duck hepatitis B virus [1]) [%],CC50 (HepG2) [µM],CC50 (Vero) [µM],inhibition at 10 µg/mL (Hepatitis B virus [2]) [%],pEC50 (Duck hepatitis B virus [3]),inhibition at 10 µg/mL (Hepatitis B virus [5]) [%],inhibition at 10 µg/mL (Hepatitis B virus [6]) [%],pEC50 (Hepatitis B virus [7]),pEC50 (Hepatitis B virus [8])
O=c1[nH]c(=O)n(COC(CO)CO)cc1CO,,,0,> 406,> 406,0,,,,,
Cc1c(Br)c(=O)[nH]c(=O)n1COC(CO)CO,4.49,,73,> 324,> 324,55,4.79,30,51,4.49,< 4.49
COc1nc(=O)n(COC(CO)CO)cc1Br,< 4.49,,45,> 323,> 323,35,< 4.49,,,,
Nc1nc(=O)n(COC(CO)CO)cc1F,,3.88,20,> 429,> 429,0,< 4.37,,,,
O=c1[nH]c(=O)n(COC(CO)CO)cc1Cl,4.70,,69,> 400,> 400,60,5.40,40,56,4.70,< 4.40
Nc1nc(NC2CC2)c2ncn([C@H]3C=C[C@@H](CO)C3)c2n1 [ABACAVIR],,,,,,,,72,80,,
Cc1nn(COC(CO)CO)c(=S)[nH]c1=O,,,25,> 404,> 404,0,< 4.39,,,,
O=c1ccn(COC(CO)CO)c(=O)[nH]1,,,0,> 462,> 462,0,,,,,
Cc1cc(=O)[nH]c(=O)n1COC(CO)CO,,,27,> 434,> 434,0,< 4.36,,,,
Nc1ccn(COC(CO)CO)c(=O)n1,,,0,> 465,> 465,0,,,,,
Nc1ccn([C@@H]2CS[C@H](CO)O2)c(=O)n1 [LAMIVUDINE],,,96,,,88,,30,45,< 4.36,

# The next lines start with results.
pEC50 (Hepatitis B virus [4]),pEC50 (Hepatitis C virus),Structure (SMILES),inhibition at 10 µg/mL (Duck hepatitis B virus [1]) [%],CC50 (HepG2) [µM],CC50 (Vero) [µM],inhibition at 10 µg/mL (Hepatitis B virus [2]) [%],pEC50 (Duck hepatitis B virus [3]),inhibition at 10 µg/mL (Hepatitis B virus [5]) [%],inhibition at 10 µg/mL (Hepatitis B virus [6]) [%],pEC50 (Hepatitis B virus [7]),pEC50 (Hepatitis B virus [8])
< 4.36,,Nc1cn(COC(CO)CO)c(=O)[nH]c1=O,37,> 432,> 432,30,< 4.36,,,,
< 4.37,,O=c1[nH]c(=O)n(COC(CO)CO)cc1F,24,> 427,> 427,26,< 4.37,,,,
4.52,,O=c1[nH]c(=O)n(COC(CO)CO)cc1/C=C/Br,75,> 311,> 311,53,5.52,,,,
< 4.39,,CCc1cn(COC(CO)CO)c(=O)[nH]c1=O,35,> 410,> 410,30,< 4.39,,,,
< 4.55,,Cc1c(I)c(=O)[nH]c(=O)n1COC(CO)CO [IODMETACYCLUR],44,> 280,> 280,38,< 4.55,,,,
< 4.42,,O=c1[nH]c(=O)n(COC(CO)CO)cc1CCO,25,> 384,> 384,28,< 4.42,,,,
< 4.42,,O=c1[nH]c(=O)n(COC(CO)CO)cc1[N+](=O)[O-],45,> 383,> 383,40,< 4.42,,,,
< 4.36,,Cc1nn(COC(CO)CO)c(=O)[nH]c1=O,45,> 432,> 432,37,< 4.36,,,,
< 4.47,,O=c1[nH]c(=O)n(COC(CO)CO)cc1Br,48,> 338,> 338,40,< 4.47,,,,
< 4.36,,Cc1cn(COC(CO)CO)c(=O)[nH]c1=O,45,> 434,> 434,37,< 4.36,,,,
< 4.34,,O=c1cnn(COC(CO)CO)c(=O)[nH]1,41,> 460,> 460,32,< 4.34,,,,
